High-throughput results (PubChem)
A selection: hits, their analogues and other compounds. The true share with any hit is near 1.3%.
CHT allo act – allosteric activators of human choline transporter CHT. AID 488977. actives 0.49% (n = 310,000). CHT-expressing cells, membrane potential dye, choline EC20; active compounds read high; LV-AA mutant CHT in HEK293 cells. B-score at 10 µM;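 active = initial fluorescence not abnormally high and integrated response B-score, plate-corrected, over 3 SD above library mean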
CHT inh – inhibitors of human choline transporter CHT; Q9GZV3; CHT-expressing cells, membrane potential dye, choline response; active compounds read low; B-score at 10 µM; actives 0.86% (n = 310,000); AID 488975;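 active = B-score over 3 SD under the library average, and starting fluorescence ratio not unusually high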;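 also: choline stimulus applied at its EC90 after an EC20 pre-addition; B-score computed on integrated fluorescence ratio after choline addition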
procasp3 activ – procaspase-3 (human) activation; P42574; recombinant procaspase-3 D3A, Ac-DEVD-pNA absorbance 405 nm; activation, % at 8.5 µM; actives 0.11% (n = 330,000); AID 463141;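 active = activation above the mean of all tested compounds plus 3 SD, cut at about 21% in these data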;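 also: 0% = DMSO alone and 100% = DMSO wells spiked with extra 5 µM PC-3 D3A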
Target sequence (P42574 whole entry D9A/D28A/D175A): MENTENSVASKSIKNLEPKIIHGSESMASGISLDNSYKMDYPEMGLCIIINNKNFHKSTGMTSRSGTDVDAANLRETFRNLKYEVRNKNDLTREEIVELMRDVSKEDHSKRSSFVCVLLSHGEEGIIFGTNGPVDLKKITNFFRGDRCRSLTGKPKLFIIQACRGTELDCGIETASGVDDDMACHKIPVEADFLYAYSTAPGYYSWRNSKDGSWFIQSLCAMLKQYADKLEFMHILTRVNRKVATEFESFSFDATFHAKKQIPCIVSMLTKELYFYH
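Test system: Procaspase-3 D3A mutant, all three cleavage aspartates alanine | Dosing: Single dose, 8.5 µM nominal compound, 0.8% DMSO | Schedule: 1 h preincubation, 2 h reaction | Technique: 405 nm absorbance of p-nitroaniline, reads at 0 and 120 min | Repeats: One well per compound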
procasp7 counter – activates human procaspase-7, counter-screen for procaspase-3 activators; activation, % at 8.5 µM; P55210; actives 0.093% (n = 330,000); recombinant procaspase-7, Ac-DEVD-pNA absorbance 405 nm; D23A/D198A/D206A triple mutant, cannot self-cleave; scale: DMSO 0, 5 µM enzyme 100;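 active = percent activation above the screen-wide mean plus 3 SD, cut at about 25% in these data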
Target sequence (P55210 whole entry D23A/D198A/D206A): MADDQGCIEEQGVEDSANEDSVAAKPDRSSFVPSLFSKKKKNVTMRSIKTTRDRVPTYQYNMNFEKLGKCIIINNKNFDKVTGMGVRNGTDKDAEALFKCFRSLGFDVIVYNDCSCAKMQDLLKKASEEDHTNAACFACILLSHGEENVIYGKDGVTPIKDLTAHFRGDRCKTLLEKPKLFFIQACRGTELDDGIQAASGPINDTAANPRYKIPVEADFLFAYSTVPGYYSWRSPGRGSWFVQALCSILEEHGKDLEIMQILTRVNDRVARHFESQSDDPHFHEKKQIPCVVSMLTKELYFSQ
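System: Procaspase-7 triple mutant (PC-7 D3A); measure: % activation from two-timepoint absorbance difference, scaled to controls; times: 1 h compound preincubation, 2 h substrate cleavage, 25 °C; also added: Ac-DEVD-pNA substrate, 400 µM as added; measured by: Epi-absorbance of released pNA at 405 nm, two timepoints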
PC3 dual counter – activates human procaspase-3, dual activator counter-screen; shares compounds with procasp7 counter; recombinant PC-3 D3A, Ac-DEVD-pNA absorbance 405 nm; aspartates 9, 28, 175 changed to alanine; 100% = enzyme control; activation, % at 8.5 µM; 290 tested, under 10 active;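 active = mean percent activation across triplicates above a set limit taken from the earlier primary procaspase-3 screen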;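 also: 0% = DMSO wells and 100% = DMSO wells with 5 µM added PC-3 D3A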
Procasp7 act – procaspase-7 (human) activation, dual activator confirmation; shares compounds with procasp7 counter; recombinant procaspase-7, Ac-DEVD-pNA absorbance 405 nm; D23A/D198A/D206A mutant that cannot self-cleave; activation, % at 8.5 µM; 290 tested, under 10 active;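 active = mean activation above a set limit carried over from the earlier primary screen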;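 also: 0% = DMSO only and 100% = DMSO with added 5 µM PC-7 enzyme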
CHT inh conf – confirmation of human choline transporter CHT inhibitors | AID 493221 | shares compounds with CHT inh | CHT activity remaining % of control (active compounds read low), % at 10 µM | CHT-expressing cells, choline membrane potential dye; LV-to-AA substituted CHT, HEK293 cells | actives 70% (n = 2,400);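 active = choline transporter activity left, mean of duplicates at 10 µM, below buffer-only control mean minus 3 SD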;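 also: depolarization triggered by choline at its EC90 following an EC20 pre-addition; 0% = hemicholinium-3 full block and 100% = buffer-only control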
HEK293 MPD ctr – CHT inhibitor counter-screen hit in parental HEK293 cells | shares compounds with CHT inh | membrane potential dye, choline response; active = decrease or increase beyond buffer ±3SD | membrane potential ratio readout (active if shifted either direction beyond buffer ±3SD; no single direction) at 10 µM | actives 4% (n = 2,400);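 also: parental cells lack the transporter so any hit is non-specific; ratio is peak minus trough fluorescence over baseline after EC90 choline challenge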
CHT act confirm – human CHT activation, confirmatory screen | shares compounds with CHT allo act | CHT-expressing cells, membrane potential dye fluorescence (FDSS); % of choline EC20–EC90 response window; HEK293 expressing CHT LV-AA mutant; choline added at its EC20 | activation, % at 10 µM | actives 91% (n = 2,500);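 active = primary screen active, with duplicate mean activation above negative control mean plus 3 SD, cut at about 11% in these data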
HEK293 MP dye – CHT activator counter-screen hit in parental HEK293 cells | shares compounds with CHT allo act | AID 623908 | ratio readout change at 10 µM, hits read low | actives 62% (n = 2,500) | membrane potential dye fluorescence (FDSS); measured after EC20 choline addition;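 active = duplicate-averaged ratio beyond 3 SD from buffer wells, up or down, though filed actives are nearly all decreases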
* hit, by the source's call; i = inactive; / = no result shown.

SMILES | CHT allo act | CHT inh | procasp3 activ | procasp7 counter | CHT inh conf | HEK293 MPD ctr | others
COc1ccc(-n2c(-c3ccc(Br)cc3)c[n+]3c2CCC3)cc1 | i | i | 5 | 2 | / | /
COc1ccc(Nc2oc(-c3cccs3)nc2C#N)cc1 | i | i | 16 | 53* | / | / | PC3 dual counter=-30;Procasp7 act=-30
CCn1c(SCc2ccccc2)nnc1-c1ccc(S(=O)(=O)N2CCCCC2)cc1 | i | -5.9* | 3 | 8 | i | i
Cc1cc(-c2nc3cccnc3s2)ccc1NS(=O)(=O)c1cccs1 | i | i | 17 | 26* | / | / | PC3 dual counter=-28;Procasp7 act=-34
CC1CCN(CC(=O)Nc2cccc(C(=O)Nc3cccc(C(F)(F)F)c3)c2)CC1 | i | -6.4* | -1 | -3 | 44%* | i
O=C(O)c1ccccc1-n1c(-c2ccccc2)cc2c1CCCC2=O | i | i | -2 | 14 | / | /
COc1ccc(-c2nnc(CSc3nc4ccccc4c(=O)n3CC3CCCO3)o2)cc1OC (stereo unspecified) | i | -7.4* | 4 | -5 | 49%* | i
CCCCC(=O)Nc1cc2nn(-c3ccc(OC)cc3)nc2cc1C | i | i | 0 | -2 | / | /
Cc1ccc(NC(=O)c2ccccc2NS(=O)(=O)c2ccc(Cl)s2)cc1S(=O)(=O)N1CCOCC1 | i | -11* | 0 | 1 | 40%* | i
C[n+]1ccccc1/C=C/c1ccc([N+](=O)[O-])cc1 | i | i | 13 | -2 | / | /
CS(=O)(=O)Nc1ccccc1C(=O)NCCSc1ccccc1 | i | -6.5* | 4 | 2 | 71%* | i
O=C(CCC1CCCN(C(=O)C2=CCCCC2)C1)N1CCN(c2ccccn2)CC1 (stereo unspecified) | i | i | 8 | 10 | / | /
CC(=O)OCCCCCCCCCCC[N+]1(C)CCCCC1 | i | -8.3* | 3 | -5 | 27%* | i
O=C(COC(=O)C1CCN(c2ccc(C(F)(F)F)cn2)CC1)NC1CCCCC1 | i | i | 6 | -9 | / | / | CHT act confirm=6;HEK293 MP dye=i
CCN(C(=O)CCS(=O)(=O)c1ccc2c(c1)oc(=O)n2C)c1ccc(OC)cc1 | i | i | 7 | -3 | / | /
COc1cccc(/C=N/NC(=O)c2ccc(CN3c4cccc5cccc(c45)S3(=O)=O)cc2)c1 | i | i | -2 | 6 | / | /
NC(=O)c1nsc(C(=O)N(c2ccccc2F)C(C(=O)NCc2ccc(F)cc2)c2ccc(O)cc2)c1N (stereo unspecified) | i | i | -26 | 28* | / | / | PC3 dual counter=-28;Procasp7 act=-35
CC(C)(O)CC[C@H](OC(=O)c1ccccc1)[C@](C)(O)[C@H]1CC[C@@]2(O)C3=CC(=O)[C@@H]4C[C@@H](O)[C@H](O)C[C@]4(C)C3CC[C@]12C (stereo partly specified) | i | i | 6 | -3 | / | /
Cn1c2ccccc2c2c(C(=O)NCC3CCCO3)cn(C3CCCC3)c(=O)c21 (stereo unspecified) | i | i | -4 | 3 | / | /
O=C(Cc1ccccc1[N+](=O)[O-])OCC(=O)N1CCN(c2ccccc2)CC1 | i | i | 4 | 11 | / | /
CCC(C)Sc1cc(-c2nc3ccc(C)cn3c2NCc2ccccc2)ccc1OC (stereo unspecified) | 7.7* | i | 22* | 28* | / | / | PC3 dual counter=-27;Procasp7 act=-30;CHT act confirm=22*;HEK293 MP dye=-25*
Cc1ccc(/C=C/C(=O)O)cc1S(=O)(=O)N1CCCCC1 | i | i | -4 | 7 | / | /
O=C(Nc1nc2ccc(S(=O)(=O)N3CCCCC3)cc2s1)c1cccnc1 | i | -5.5* | -1 | 0 | 49%* | i
CCOc1ccc(N=CC2=C(O)CC(c3ccco3)CC2=O)cc1 (stereo unspecified) | i | i | 38* | 54* | / | / | PC3 dual counter=19;Procasp7 act=13
Clc1ccc(-c2ccc(-c3nn4c(-c5ccco5)nnc4s3)o2)cc1 | i | i | -4 | -16 | / | /
SMILES | CHT allo act | CHT inh | procasp3 activ | procasp7 counter | CHT inh conf | HEK293 MPD ctr | others
CCn1cc(C(=O)N(CCC(C)C)c2c(N)n(Cc3ccccc3)c(=O)[nH]c2=O)c(=O)c2ccc(C)nc21 | i | -10* | -2 | 5 | 50%* | i
CCc1cc(Cn2nc(-c3ccccc3)cc2C(=O)NCc2cccc(Br)c2)on1 | / | / | 1 | 8 | / | /
COc1ccc(-n2c(O)cnc2Nc2nc(C)cc(C)n2)cc1OC | 7.2* | i | 4 | 1 | / | / | CHT act confirm=28*;HEK293 MP dye=-48*
Cc1ccc(N2NC(=O)/C(=C\c3cc4c(cc3[N+](=O)[O-])OCO4)C2=O)cc1C | i | -5* | -9 | 3 | 42%* | i
Nc1nccnc1C(=O)OCC(=O)Nc1ccc2[nH]c(=O)[nH]c2c1 | i | i | 2 | 4 | / | /
COc1ccc(-n2c(SCC(=O)NCC3CCCO3)nc3ccccc32)cc1 (stereo unspecified) | i | -5.5* | -4 | 11 | i | i
COc1ccc(CNC(=O)COc2cc3c(c4oc(=O)cc(C)c24)CCC(C)(C)O3)cc1 | i | i | 14 | 0 | / | /
Cc1ccn2c(Nc3ccccc3C)c(-c3ccccn3)nc2c1 | i | i | -1 | -6 | / | /
NC(=O)CSc1nnc(-c2ccc(O)cc2)n1Cc1ccco1 | i | i | 7 | -3 | / | /
COC(=O)NC1CCC(NC(=O)OC)CC1 (stereo unspecified) | i | i | 5 | -2 | / | /
N#C/C(=C\c1ccc(O)c(Br)c1)C(=O)NCc1ccccc1 | i | -6.4* | -6 | -8 | 64%* | i
CCC(Oc1ccccc1)C(=O)Nc1nnc(C)s1 (stereo unspecified) | i | i | 0 | 3 | / | /
O=C(Nc1cc(-c2nc3ccccc3s2)ccc1Cl)c1ccc2c(c1)OCO2 | i | i | -2 | 6 | / | /
